Columns and labels:
Coagulation factor X = Coagulation factor X (Homo sapiens, UniProt P00742); assay: In vitro inhibition of human coagulation factor Xa (Xa) in a purified enzyme system.
Outline: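 Buffer: 150 mM NaCl, 2.5 mM CaCl₂, 50 mM Tris-HCl pH 7.5, 0.1% PEG 6000. For very tight binding, enzyme was lowered to 0.1 nM, or data at 0.3 and 1 nM enzyme were fitted to a modified Morrison equation.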

Prothrombin = Prothrombin (Homo sapiens, UniProt P00734); assay: In vitro inhibition of human thrombin(FIIa).
Outline: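 Medium: 150 mM NaCl, 2.5 mM CaCl₂, 50 mM Tris-HCl pH 7.5, 0.1% PEG 6000. Microplate reader readings at room temperature (~23 °C), light excluded, varying inhibitor concentrations. Competitive Ki derived; assays in duplicate.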

Serine protease 1 [1] = target: T1, Serine protease 1 (Bos taurus, UniProt P00760); assay: In vitro inhibition of bovine trypsin(Trp).
T1 sequence (P00760 whole entry): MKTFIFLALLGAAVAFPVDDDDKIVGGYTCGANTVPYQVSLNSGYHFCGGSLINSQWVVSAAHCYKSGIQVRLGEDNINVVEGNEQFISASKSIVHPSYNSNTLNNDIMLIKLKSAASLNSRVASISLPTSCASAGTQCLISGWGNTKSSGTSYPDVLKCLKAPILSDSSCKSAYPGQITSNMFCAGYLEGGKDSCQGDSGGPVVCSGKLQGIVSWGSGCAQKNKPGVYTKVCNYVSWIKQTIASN
Outline: (§1)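 Buffer was 150 mM NaCl, 2.5 mM CaCl₂, 50 mM Tris-HCl pH 7.5, 0.1% PEG 6000. Read in a microplate reader at ~23 °C in the dark across varying inhibitor concentrations. Ki from competitive treatment; duplicate runs.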

Serine protease 1 [2] = target: T1, Serine protease 1; assay: In vitro inhibition of bovine trypsin (Trp).; outline: as §1

Sequence of Coagulation factor X (P00742 41-179 limits assumed): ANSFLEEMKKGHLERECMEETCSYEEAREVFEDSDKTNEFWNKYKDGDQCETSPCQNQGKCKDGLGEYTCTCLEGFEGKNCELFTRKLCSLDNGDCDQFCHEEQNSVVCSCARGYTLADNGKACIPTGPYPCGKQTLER
Sequence of Coagulation factor X (P00742 235-488 limits assumed): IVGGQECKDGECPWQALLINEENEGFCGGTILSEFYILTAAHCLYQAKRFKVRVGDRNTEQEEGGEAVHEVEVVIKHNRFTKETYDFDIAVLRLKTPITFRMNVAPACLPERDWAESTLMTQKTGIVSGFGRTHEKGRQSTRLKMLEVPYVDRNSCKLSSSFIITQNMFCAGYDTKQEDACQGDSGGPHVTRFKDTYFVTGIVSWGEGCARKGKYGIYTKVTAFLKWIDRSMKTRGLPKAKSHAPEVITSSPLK

Row | SMILES | Ki (Coagulation factor X) [nM] | Ki (Prothrombin) [nM] | Ki (Serine protease 1 [1]) [nM] | Ki (Serine protease 1 [2]) [nM]
1 | N=C(N)c1ccc(/C=C2\CCCC/C(=C/c3ccc(C(N)=O)cc3)C2=O)cc1 | 1850 | 350 | 500 | –
2 | COC(=O)C1C/C(=C/c2ccc(C(=N)N)cc2)C(=O)/C(=C/c2ccc(C(=N)N)cc2)C1 (stereo not drawn) | > 500 | 600 | 224 | –
3 | C/N=C(\N)c1ccc(/C=C2/CCCC/C(=C/c3ccc(C(=N)N)cc3)C2=O)cc1 | 12 | 1600 | 30 | –
4 | NC(=O)c1ccc(/C=C2/CCCC/C(=C\c3ccc(C(N)=O)cc3)C2=O)cc1 | > 5000 | – | – | –
5 | COC(=O)C1C/C(=C\c2ccc(C(=N)N)cc2)C(=O)/C(=C/c2ccc(C(=N)N)cc2)C1 (stereo not drawn) | > 5000 | 4400 | 72 | –
6 | N=C(N)c1ccc(/C=C2/CCCCC/C(=C/c3ccc(C(=N)N)cc3)C2=O)cc1 | 4.6 | 300 | 100 | –
7 | CCOC(=O)N1C/C(=C\c2ccc(C(=N)N)cc2)C(=O)/C(=C/c2ccc(C(=N)N)cc2)C1 | > 5000 | 3300 | 125 | –
8 | N=C(N)c1ccc(/C=C2/CCC/C(=C/c3ccc(C(=N)N)cc3)C2=O)cc1 | 18 | 810 | 440 | –
9 | N=C(N)c1ccc(/C=C2\CC(c3ccccc3)C/C(=C\c3ccc(C(=N)N)cc3)C2=O)cc1 (stereo not drawn) | 3300 | 630 | 56 | –
10 | CN(C)C(=N)c1ccc(/C=C2/CCCC/C(=C/c3ccc(C(=N)N(C)C)cc3)C2=O)cc1 | 1600 | > 5000 | > 5000 | –
11 | C/N=C(\N)c1ccc(/C=C2\CCCC/C(=C\c3ccc(C(=N)N)cc3)C2=O)cc1 | – | – | 840 | –
12 | N=C(N)c1ccc(/C=C2\CC(C(=O)O)C/C(=C\c3ccc(C(=N)N)cc3)C2=O)cc1 (stereo not drawn) | 24400 | 21500 | 880 | –
13 | N=C(N)c1ccc(/C=C2/CCCC/C(=C/c3ccc(C(N)=O)cc3)C2=O)cc1 | 50 | 110 | 690 | –
14 | N=C(N)c1ccc(/C=C2/CC(C(=O)O)C/C(=C/c3ccc(C(=N)N)cc3)C2=O)cc1 (stereo not drawn) | 6.9 | > 50000 | 430 | –
15 | N=C(N)c1ccc(/C=C2/CCC/C(=C\c3ccc(C(=N)N)cc3)C2=O)cc1 | – | 120 | 260 | –
16 | N=C(N)c1ccc(/C=C2\CCCCCC/C(=C\c3ccc(C(=N)N)cc3)C2=O)cc1 | 390 | 3700 | 1500 | –
17 | N=C(N)c1ccc(/C=C2/CCCCCCC/C(=C\c3ccc(C(=N)N)cc3)C2=O)cc1 | – | 150 | 2100 | –
18 | CCOC(=O)N1C/C(=C/c2ccc(C(=N)N)cc2)C(=O)/C(=C/c2ccc(C(=N)N)cc2)C1 | 225 | 630 | 61 | –
19 | CN(C)C(=N)c1ccc(/C=C2/CCCC/C(=C/c3ccc(C(=N)N)cc3)C2=O)cc1 | – | – | 90 | –
20 | N=C(N)c1ccc(/C=C2/CCCCCC/C(=C/c3ccc(C(=N)N)cc3)C2=O)cc1 | 2.8 | 290 | 190 | –

Row | SMILES | Ki (Coagulation factor X) [nM] | Ki (Prothrombin) [nM] | Ki (Serine protease 1 [1]) [nM] | Ki (Serine protease 1 [2]) [nM]
21 | N=C(N)c1ccc(/C=C2\CCCC/C(=C\c3ccc(C(N)=O)cc3)C2=O)cc1 | > 500 | > 500 | > 500 | –
22 | N=C(N)c1ccc(/C=C2/CC/C(=C\c3ccc(C(=N)N)cc3)C2=O)cc1 | 230 | 19200 | 730 | –
23 | CN(C)C(=N)c1ccc(/C=C2/CCCC/C(=C\c3ccc(C(=N)N(C)C)cc3)C2=O)cc1 | > 5000 | > 5000 | > 5000 | –
24 | COC(=O)C1C/C(=C/c2ccc(C(=N)N)cc2)C(=O)/C(=C\c2ccc(C(=N)N)cc2)C1 (stereo not drawn) | 4.8 | 1100 | 100 | –
25 | CN(C)C(=N)c1ccc(/C=C2/CCCC/C(=C\c3ccc(C(=N)N)cc3)C2=O)cc1 | 52 | 120 | 15 | –
26 | N=C(N)c1ccc(/C=C2/CCCCC/C(=C\c3ccc(C(=N)N)cc3)C2=O)cc1 | 130 | – | 30 | –
27 | CCOC(=O)N1C/C(=C/c2ccc(C(=N)N)cc2)C(=O)/C(=C\c2ccc(C(=N)N)cc2)C1 | 2.5 | 380 | 20 | –
28 | N=C(N)c1ccc(/C=C2\CC/C(=C\c3ccc(C(=N)N)cc3)C2=O)cc1 | 4600 | 2200 | 590 | –
29 | N=C(N)c1ccc(/C=C2/CCCCCCC/C(=C/c3ccc(C(=N)N)cc3)C2=O)cc1 | – | – | 2200 | –
30 | N=C(N)c1ccc(/C=C2\CCCCCCC/C(=C\c3ccc(C(=N)N)cc3)C2=O)cc1 | 960 | 730 | 3000 | –
31 | CN(C)C(=N)c1ccc(/C=C2\CCCC/C(=C\c3ccc(C(=N)N(C)C)cc3)C2=O)cc1 | > 5000 | > 5000 | – | > 5000
32 | CN(C)C(=N)c1ccc(/C=C2\CCCC/C(=C\c3ccc(C(=N)N)cc3)C2=O)cc1 | 350 | 3700 | 500 | –
33 | N=C(N)c1ccc(/C=C2\CCCCC/C(=C\c3ccc(C(=N)N)cc3)C2=O)cc1 | 1800 | 2100 | 310 | –
34 | C/N=C(/N)c1ccc(/C=C2/CCCC/C(=C\c3ccc(C(=N)N)cc3)C2=O)cc1 | 500 | 360 | 155 | –
35 | N=C(N)c1ccc(/C=C2/CC(c3ccccc3)C/C(=C\c3ccc(C(=N)N)cc3)C2=O)cc1 (stereo not drawn) | 395 | 325 | 160 | –
36 | N=C(N)c1ccc(/C=C2/CC(c3ccccc3)C/C(=C/c3ccc(C(=N)N)cc3)C2=O)cc1 (stereo not drawn) | 5.2 | 1700 | 100 | –
37 | N=C(N)c1ccc(/C=C2\CCC/C(=C\c3ccc(C(=N)N)cc3)C2=O)cc1 | – | – | 170 | –
38 | N=C(N)c1ccc(/C=C2/CCCCCC/C(=C\c3ccc(C(=N)N)cc3)C2=O)cc1 | 320 | – | 340 | –
39 | NC(=O)c1ccc(/C=C2/CCCC/C(=C/c3ccc(C(N)=O)cc3)C2=O)cc1 | > 5000 | 2900 | > 5000 | –

From ChEMBL document CHEMBL1132552, “Synthesis, characterization, and structure-activity relationships of amidine-substituted (bis)benzylidene-cycloketone olefin isomers as potent and selective factor Xa inhibitors” (J Med Chem, 1999)
